This is a sample that favours compounds with a hit; in the whole collection about 3.4% have one here.
MEKK3 PB1 HTS = modulators of MEKK3-MEK5 PB1 binding, primary screen, biochemical, wildtype MEKK3, multiplex bead flow cytometry, Alexa488-MEK5. binding response (% of control), % at 10 µM. bead-based flow cytometry, Alexa488-MEK5 binding to MEKK3; actives lie on both sides; 0 = blocked by unlabeled MEK5, 100 = vehicle. actives 1.4% (n = 290,000). AID 1529, 2009. Mitogen-activated protein kinase kinase kinase 3 (Homo sapiens), Q99759;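 active means binding response more than 3 SD above or below the average of its plate-row segment, actives on both sides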;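 further: Alexa488 bead fluorescence after subtracting the streptavidin-only scavenger bead signal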
Target sequence (Q99759 whole entry, looked up): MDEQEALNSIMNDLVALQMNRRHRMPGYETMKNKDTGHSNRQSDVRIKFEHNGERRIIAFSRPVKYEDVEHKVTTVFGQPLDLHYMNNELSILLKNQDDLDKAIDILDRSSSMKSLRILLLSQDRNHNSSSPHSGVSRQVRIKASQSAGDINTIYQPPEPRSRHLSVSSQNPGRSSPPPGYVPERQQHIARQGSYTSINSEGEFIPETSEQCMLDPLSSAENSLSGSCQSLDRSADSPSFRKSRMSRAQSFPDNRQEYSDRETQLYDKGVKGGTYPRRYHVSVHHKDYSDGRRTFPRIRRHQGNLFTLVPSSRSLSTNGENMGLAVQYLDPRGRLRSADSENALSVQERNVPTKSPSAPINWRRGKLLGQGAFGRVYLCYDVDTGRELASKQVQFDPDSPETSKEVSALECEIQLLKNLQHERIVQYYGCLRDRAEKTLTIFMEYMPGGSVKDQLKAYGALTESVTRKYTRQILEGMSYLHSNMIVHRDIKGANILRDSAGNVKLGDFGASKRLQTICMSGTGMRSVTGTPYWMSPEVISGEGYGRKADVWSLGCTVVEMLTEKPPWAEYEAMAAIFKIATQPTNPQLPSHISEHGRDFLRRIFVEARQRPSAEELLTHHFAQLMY
IMP-1 inh = IMP-1 metallo-beta-lactamase inhibitors, primary screen, biochemical, epi-absorbance readout, Pseudomonas aeruginosa enzyme; AID 1556, 2009; actives 0.45% (n = 290,000); metallo-beta-lactamase IMP-1 (Pseudomonas aeruginosa); purified IMP-1, nitrocefin hydrolysis, epi-absorbance fluorescence; inhibition, % at 5.6 µM;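 active means inhibition above the mean plus 3 SD of all compounds in the same screening run, cut at about 4.5% in these data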
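Test system: recombinant IMP-1 enzyme, purified / Medium: HEPES buffer pH 7.1 with ZnSO4 and Brij 35 / Doses: single dose, 5.6 µM / Times: 25 °C, 15 min preincubation, 25 min reaction / Detection: Epi-absorbance via hydrolysed-nitrocefin quenching of white-plate fluorescence, 480/530 nm, EDTA stop / Evaluation: percent inhibition from optical density relative to buffer-blank wells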
MEKK2mut PB1 HTS = MEK5 binding signal on mutant MEKK2 PB1, primary screen, biochemical, multiplex bead flow cytometry, Alexa488-MEK5; actives 0.35% (n = 290,000); percent response, % at 10 µM; AID 1530, 2009; Alexa488-MEK5 binding to MEKK2 mutant; in the data active means percent response above about 24%, passing the limit was not always enough
MEKK2 WT-MEK5 = modulators of MEK5 binding to wildtype MEKK2, primary screen, biochemical, multiplex bead flow cytometry, Alexa488-MEK5; binding response (% of control), % at 10 µM; Alexa488-MEK5 binding to MEKK2 WT; actives lie on both sides; Mitogen-activated protein kinase kinase kinase 2 (Homo sapiens), Q9Y2U5; AID 1531, 2009; actives 1.1% (n = 290,000); in the data active means binding response below about 67% or above about 130%
VIM-2 inhibitor = VIM-2 metallo-beta-lactamase inhibitors, primary screen, biochemical, epi-absorbance readout, Pseudomonas aeruginosa enzyme; inhibition, % at 5.6 µM; purified VIM-2, nitrocefin hydrolysis, epi-absorbance fluorescence; AID 1527, 2009; actives 0.89% (n = 290,000);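 active means inhibition above the mean of all tested compounds plus 3 SD, cutoff set per screening run, cut at about 7.5% in these data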;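 further: red hydrolysis product quenches plate fluorescence so inhibitors raise well fluorescence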
MEKK2wt confirm = modulators of MEK5 binding to wildtype MEKK2, confirmation, biochemical, single concentration, multiplex bead flow cytometry; shares compounds with MEKK3 PB1 HTS; Alexa488-MEK5 binding to MEKK2 WT; actives lie on both sides; binding response (% of control), % at 10 µM; actives 2.4% (n = 5,900); AID 1892, 2009; in the data active means binding response below about 16% or above about 210%; inactive means in between
MEKK2mut-MEK5 = mutant MEKK2 PB1-MEK5 binding signal retest – biochemical, single concentration, multiplex bead flow cytometry, confirmation | percent response, % at 10 µM | AID 1893, 2009 | Alexa488-MEK5 binding to MEKK2 mutant | actives 2% (n = 5,900) | shares compounds with MEKK3 PB1 HTS; in the data active means percent response mostly above about 71%, no sharp cut-off; inactive means mostly below about 38%;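 further: higher means compound restores mutant binding toward wildtype level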
MEKK3 confirm = MEKK3 wild-type PB1 binding to MEK5, inhibitors, confirmation, biochemical, bead multiplex flow cytometry, single concentration, wildtype. AID 1894, 2009. Alexa488-MEK5 binding to MEKK3; stronger effect = lower value. shares compounds with MEKK3 PB1 HTS. binding response (% of control), % at 10 µM. actives 1.8% (n = 5,900);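 active means binding response below 72% of control, or above a set upper limit, though filed actives all read lower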
Numbers stand for hits; i = inactive; nt = no result given; [ ] = another dose, or the depositor's remark.

SMILES | MEKK3 PB1 HTS | IMP-1 inh | MEKK2mut PB1 HTS | MEKK2 WT-MEK5 | VIM-2 inhibitor | MEKK2wt confirm | MEKK2mut-MEK5 | MEKK3 confirm
CC(=O)OCC1=C(C(=O)O)N2C(=O)C(NC(=O)c3ccc(F)cc3)C2SC1 (configuration not stated) | 139 | i | i | i | i | i | i | i
CCOc1ccc2noc3c2c1C(=O)c1ccccc1-3 | nt | i | nt | nt | i | nt | nt | nt
COc1ccc(-n2nc(C(=O)NCC(=O)NCCCN3CCC(C)CC3)c3ccccc3c2=O)cc1Cl | i | i | i | i | i | nt | nt | nt
COCCOC(=O)c1c(C)oc2ccc(NS(=O)(=O)c3ccccc3)cc12 | i | i | i | i | i | nt | nt | nt
COc1ccc(-n2nc(C(=O)NCC(=O)NCCCN3CCCCCC3)c3ccccc3c2=O)cc1Cl | i | i | i | 149 | i | i | i | i
Cc1cccc(-c2ccc(NC(=O)C3CCN(CC4CC4)CC3)cc2)c1 | i | i | 35 | 159 | i | i | i | i
COc1ccc(OC)c(-c2cc(C(F)(F)F)c3c(n2)sc2c(O)cc(=O)[nH]c23)c1 | 69.0[inhibitor] | i | i | i | i | i | i | i
O=C(NC(=S)NCCSc1ccccc1)c1cccnc1 | i | i | i | i | i | nt | nt | nt
O=C(N/N=C/c1ccc(O)c(O)c1)c1cccc(S(=O)(=O)N2CCCCC2)c1 | i | i | i | i | i | nt | nt | nt
Cc1ccc(-n2c([S-])c(C(=O)Nc3ccc(OC(F)F)cc3)[n+]3ccc(C(=O)NCCO)cc23)cc1C | i | i | i | 63[inhibitor] | i | i | i | i
Cc1c(C(=S)Nc2ccccc2)cnn1-c1ccccc1 | nt | i | nt | nt | i | nt | nt | nt
CC12CCCCC1c1ccccc1C(=NCC(=O)O)N2 (configuration not stated) | i | i | i | i | i | nt | nt | nt
COC(=O)CSC1=C(C#N)C(c2ccc(C(C)C)cc2)CC(=O)N1 (configuration not stated) | i | i | i | i | i | nt | nt | nt
CN1CCN(CCCCOc2ccccc2C=O)CC1 | 128.0 | i | i | 200.0 | i | i | i | i
O=C(CN1N=C(c2ccc(Cl)cc2)CCC1=O)NCc1cccnc1 | 142 | i | i | i | i | i | i | i
C[N+](C)(C)C/C=C1/COCO1 | i | i | 27 | i | i | i | i | i
Nc1ccc(N)c(C(=O)O)c1 | 47[inhibitor] | nt | i | 25[inhibitor] | nt | i | i | 57
C[C@@H](NCCc1ccc(O)cc1)[C@@H](O)c1ccc(O)cc1 | i | nt | i | i | nt | nt | nt | nt
CN(C(=S)Oc1ccc(C(=O)Nc2ccccc2)cc1)c1ccccc1 | i | i | i | i | i | nt | nt | nt
CCOc1ccc(Oc2c(/C=N/NC(=O)C3CC3)c(C)nn2-c2ccccc2)cc1 | 131.0 | i | i | i | i | i | i | i
CC(C)CNC(=O)COC(=O)c1ccc(F)cc1Cl | 73[inhibitor] | i | i | i | i | i | i | i
O=[N+]([O-])c1ccc(C=Nc2cccc3ccccc23)s1 | i | i | i | i | i | nt | nt | nt
CC(=O)c1ccc(OC(C)c2nc3ccccc3s2)cc1 (configuration not stated) | i | i | i | i | i | nt | nt | nt

Screens deposited in PubChem by several laboratories.
